# Measurements reported in ChEMBL document CHEMBL4190389, “Synthesis and activity of di- or trisubstituted N-(phenoxyalkyl)- or N-{2-[2-(phenoxy)ethoxy]ethyl}piperazine derivatives on the central nervous system” (Bioorg Med Chem Lett, 2018).
# Active and inactive are the calls of the source. No cut-off for these calls is given here.
# Assays:
# [1] = target: T1, 5-hydroxytryptamine receptor 1A (Homo sapiens, UniProt P08908); experiment: Displacement of [3H]8-OH-DPAT from recombinant human 5-HT1A receptor expressed in HEK293 cell membranes after 60 mins by liquid scintillation counting method
# T1 sequence (P08908 whole entry): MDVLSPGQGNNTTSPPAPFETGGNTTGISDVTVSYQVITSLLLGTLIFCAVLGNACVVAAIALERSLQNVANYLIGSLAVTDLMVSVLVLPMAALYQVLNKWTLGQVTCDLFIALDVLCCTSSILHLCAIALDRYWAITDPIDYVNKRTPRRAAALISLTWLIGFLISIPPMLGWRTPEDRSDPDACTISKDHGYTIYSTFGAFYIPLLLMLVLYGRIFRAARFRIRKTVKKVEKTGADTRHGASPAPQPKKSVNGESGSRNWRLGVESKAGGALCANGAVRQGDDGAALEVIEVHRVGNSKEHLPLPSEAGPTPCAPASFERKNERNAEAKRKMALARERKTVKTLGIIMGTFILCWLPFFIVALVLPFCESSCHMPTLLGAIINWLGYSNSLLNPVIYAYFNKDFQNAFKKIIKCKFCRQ
# Mus musculus [2] = experiment: Antidepressant-like activity in Albino Swiss CD-1 mouse assessed as immobility time at 5 mg/kg, ip administered 30 mins prior to test measured for last 4 mins of 6 mins observation by forced swim test (reference value: 153.9 to 201.9 secs); format: functional
# Mus musculus [3] = experiment: Antidepressant-like activity in Albino Swiss CD-1 mouse assessed as immobility time at 10 mg/kg, ip administered 30 mins prior to test measured for last 4 mins of 6 mins observation by forced swim test (reference value: 153.9 to 201.9 secs); format: functional
# Mus musculus [4] = experiment: Antidepressant-like activity in Albino Swiss CD-1 mouse assessed as immobility time at 20 mg/kg, ip administered 30 mins prior to test measured for last 4 mins of 6 mins observation by forced swim test (reference value: 153.9 to 201.9 secs); format: functional
# Mus musculus [5] = experiment: Anxiolytic-like activity in Albino Swiss CD-1 mouse assessed as increase in number of punished crossings at 2.5 mg/kg, ip administered for 30 mins prior to test measured for 1 min by four-plate test; format: functional, organism-based
# How it was run: (§1)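 Four-plate test in mice, i.p., 30 min before test; vehicle 0.9% NaCl; doses 1.25–10 mg/kg; number of punished crossings counted; mean ± SEM, n = 8–10 mice per group; ANOVA F statistics.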
# Mus musculus [6] = experiment: Anxiolytic-like activity in Albino Swiss CD-1 mouse assessed as increase in number of punished crossings at 5 mg/kg, ip administered for 30 mins prior to test measured for 1 min by four-plate test; format: functional, organism-based; how it was run: as §1
# Mus musculus [7] = experiment: Toxicity in Albino Swiss CD-1 mouse assessed as death at 100 mg/kg, ip; format: organism-based; conditions: in vivo
# How it was run: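 Deaths counted in mice during maximal electroshock (MES) seizure testing after i.p. dosing, 6 mice per dose (3 or 1 at some top doses); recorded as number dead/number tested alongside protection and rotarod motor impairment (10 rpm); untreated control group included.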
# Mus musculus [8] = experiment: Anticonvulsant activity in ip dosed Albino Swiss CD-1 mouse assessed as dose required to protect against 50 Hz current-induced seizure; format: functional; conditions: Swiss CD-1, ip
# [9] = Neurotoxicity in ip dosed Albino Swiss CD-1 mouse assessed as minimum dose required to induce motor impairment treated 30 mins prior to test by rotarod test; format: toxicity, organism-based; conditions: in vivo
# [10] = Protection index, ratio of TD50 for motor impairment in ip dosed Swiss albino CD-1 mouse to ED50 for protection against 50 Hz current-induced seizures in ip dosed Swiss albino CD-1 mouse; format: toxicity, organism-based, Swiss CD-1; conditions: in vivo, read-out: Ratio TD50/ED50
# Mus musculus [11] = experiment: Toxicity in Albino Swiss CD-1 mouse assessed as effect on locomotory activity at 1.25 to 5 mg/kg, ip administered for 30 mins prior to test measured for 1 min; format: organism-based; conditions: in vivo
# [12] = target: 5-hydroxytryptamine receptor 6 (Homo sapiens, UniProt P50406); experiment: Displacement of [3H]LSD from recombinant human 5-HT6 receptor expressed in CHO cells cell membranes at 10^-5 M after 60 mins by liquid scintillation counting method
# [13] = target: 5-hydroxytryptamine receptor 7 (Homo sapiens, UniProt P34969); experiment: Displacement of [3H]LSD from recombinant human 5-HT7 receptor expressed in CHO cell membranes at 10^-5 M after 60 mins by liquid scintillation counting method
# [14] = target: T2, Alpha-1A adrenergic receptor (Homo sapiens) (UniProt P35348); experiment: Displacement of [3H]prazosin from recombinant human alpha1 adrenoceptor expressed in CHO cell membranes at 10^-5 M after 30 mins by liquid scintillation counting method
# T2 sequence (whole entry): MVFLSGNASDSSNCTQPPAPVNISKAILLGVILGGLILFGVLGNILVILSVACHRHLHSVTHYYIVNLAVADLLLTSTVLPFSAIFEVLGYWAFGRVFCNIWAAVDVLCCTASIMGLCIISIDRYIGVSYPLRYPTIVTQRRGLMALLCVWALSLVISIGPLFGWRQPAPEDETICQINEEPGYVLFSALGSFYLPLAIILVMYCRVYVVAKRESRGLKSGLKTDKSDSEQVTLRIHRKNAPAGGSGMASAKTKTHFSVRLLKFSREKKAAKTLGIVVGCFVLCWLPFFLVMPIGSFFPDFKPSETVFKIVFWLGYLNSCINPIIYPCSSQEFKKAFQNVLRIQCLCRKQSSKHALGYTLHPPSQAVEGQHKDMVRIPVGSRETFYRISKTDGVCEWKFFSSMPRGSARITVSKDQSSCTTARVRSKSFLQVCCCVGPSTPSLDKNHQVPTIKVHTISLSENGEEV
# [15] = target: 5-hydroxytryptamine receptor 2A (Homo sapiens, UniProt P28223); experiment: Displacement of [3H]-ketanserin from recombinant human 5-HT2A receptor after 60 mins by liquid scintillation counting method
# [16] = target: T1, 5-hydroxytryptamine receptor 1A; experiment: Displacement of [3H]8-OH-DPAT from human 5-HT1A receptor expressed in HEK293 cell membranes after 1 hr
# Mus musculus [17] = experiment: Antidepressant-like activity in ip dosed Albino Swiss CD-1 mouse assessed as decrease in immobility time administered […] prior to test measured for last 4 mins of 6 mins observation by forced swim test (reference value: 153.9 to 201.9 secs); format: functional
# Chain of 5-hydroxytryptamine receptor 2A (P28223 whole entry): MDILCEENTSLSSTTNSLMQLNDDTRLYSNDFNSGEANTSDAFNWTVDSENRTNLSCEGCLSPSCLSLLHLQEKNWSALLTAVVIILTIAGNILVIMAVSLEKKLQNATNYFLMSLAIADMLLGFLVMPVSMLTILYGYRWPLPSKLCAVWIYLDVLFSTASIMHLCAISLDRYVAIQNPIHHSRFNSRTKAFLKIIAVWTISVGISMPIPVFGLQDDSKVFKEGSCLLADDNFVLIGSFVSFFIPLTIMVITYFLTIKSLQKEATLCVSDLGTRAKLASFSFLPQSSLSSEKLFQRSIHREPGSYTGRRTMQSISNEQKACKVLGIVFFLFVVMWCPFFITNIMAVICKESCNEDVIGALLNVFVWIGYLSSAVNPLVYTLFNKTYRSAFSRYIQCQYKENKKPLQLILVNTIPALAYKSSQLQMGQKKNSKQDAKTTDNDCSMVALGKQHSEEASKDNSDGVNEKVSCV
# Chain of 5-hydroxytryptamine receptor 6 (P50406 whole entry): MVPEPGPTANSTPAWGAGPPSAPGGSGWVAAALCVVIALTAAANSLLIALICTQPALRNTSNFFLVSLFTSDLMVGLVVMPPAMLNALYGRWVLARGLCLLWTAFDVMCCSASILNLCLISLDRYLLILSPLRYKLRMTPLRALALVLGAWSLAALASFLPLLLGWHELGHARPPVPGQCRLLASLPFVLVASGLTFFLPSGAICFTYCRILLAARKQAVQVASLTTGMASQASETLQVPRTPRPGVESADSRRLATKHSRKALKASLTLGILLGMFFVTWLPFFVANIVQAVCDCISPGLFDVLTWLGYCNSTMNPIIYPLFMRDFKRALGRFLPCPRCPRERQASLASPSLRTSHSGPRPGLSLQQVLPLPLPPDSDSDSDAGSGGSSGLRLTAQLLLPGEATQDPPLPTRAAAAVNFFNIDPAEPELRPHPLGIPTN
# Chain of 5-hydroxytryptamine receptor 7 (P34969 whole entry): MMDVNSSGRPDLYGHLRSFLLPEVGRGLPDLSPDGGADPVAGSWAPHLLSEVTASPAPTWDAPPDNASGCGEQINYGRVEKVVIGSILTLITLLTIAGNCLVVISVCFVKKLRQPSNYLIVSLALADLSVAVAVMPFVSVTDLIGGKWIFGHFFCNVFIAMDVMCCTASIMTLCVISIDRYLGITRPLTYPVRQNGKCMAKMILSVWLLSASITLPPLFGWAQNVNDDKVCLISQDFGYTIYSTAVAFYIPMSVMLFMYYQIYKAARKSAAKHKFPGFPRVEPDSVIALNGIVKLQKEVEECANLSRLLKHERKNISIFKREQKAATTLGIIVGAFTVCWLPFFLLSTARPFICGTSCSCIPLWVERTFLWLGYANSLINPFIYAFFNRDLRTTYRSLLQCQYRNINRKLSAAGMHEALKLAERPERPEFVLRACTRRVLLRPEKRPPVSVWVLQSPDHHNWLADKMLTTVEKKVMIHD
compound,measurement,setting,value
Cc1cc(C)c(OCCN2CCN(CCOCCO)CC2)c(C)c1.Cl.Cl,Ki,[1],3.17 µM
same,Time,Mus musculus [2],152.5 s
same,Time,Mus musculus [3],135.3 s
same,Time,Mus musculus [4],128 s
same,Activity,Mus musculus [5],Active
same,Activity,Mus musculus [6],Active
same,Activity,Mus musculus [7],Non-Toxic
same,ED50,Mus musculus [8],45.4 mg/kg
same,TD50 at 0.5 h,[9],85.3 mg/kg
same,selectivity ratio,[10],1.88
same,Activity,Mus musculus [11],Non-Toxic
same,inhibition,[12],inactive
same,inhibition,[13],inactive
same,inhibition,[14],inactive
COc1ccccc1N1CCN(CCCOc2c(C)cc(C)cc2C)CC1.Cl,Ki,[15],2.83 µM
same,Ki,[16],< 0.001 µM
same,ED,Mus musculus [17],5 mg/kg
